Screening results deposited in PubChem BioAssay by several laboratories.
PP1 counter: PP1-alpha (human) inhibition in PP5 counter-screen | inhibition, % at 6.7 µM | purified PP1alpha, OMFP fluorescence | AID 2235 | 0.9% of 320,000 active;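 active means inhibition above the mean inhibition of all tested compounds plus 3 SD, computed separately for each screening campaign, cut at about 15% in these data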
PP5 inh: inhibitors of human protein phosphatase 5 (PP5). P53041. purified PP5c, OMFP substrate fluorescence. inhibition, % at 6.7 µM. 0.18% of 320,000 active;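 active means inhibition above the campaign's mean inhibition across all tested compounds plus 3 SD, cut at about 9.5% in these data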
Target sequence (P53041 whole entry, looked up): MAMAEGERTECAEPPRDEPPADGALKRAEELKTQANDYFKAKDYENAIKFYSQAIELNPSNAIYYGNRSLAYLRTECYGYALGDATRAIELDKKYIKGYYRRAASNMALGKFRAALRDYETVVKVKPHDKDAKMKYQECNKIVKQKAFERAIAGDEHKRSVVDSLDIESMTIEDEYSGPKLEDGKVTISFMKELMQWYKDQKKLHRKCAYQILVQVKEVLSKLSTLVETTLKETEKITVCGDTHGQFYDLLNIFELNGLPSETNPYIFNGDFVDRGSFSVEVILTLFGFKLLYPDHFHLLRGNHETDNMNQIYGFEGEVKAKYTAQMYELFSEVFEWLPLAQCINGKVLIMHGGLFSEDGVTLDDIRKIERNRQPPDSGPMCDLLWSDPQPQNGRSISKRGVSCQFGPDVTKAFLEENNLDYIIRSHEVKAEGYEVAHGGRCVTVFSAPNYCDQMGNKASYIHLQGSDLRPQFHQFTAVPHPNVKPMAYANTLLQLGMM
CTSL1 counter: cathepsin L1 inhibition, PFM18AAP counter-screen. inhibition, % at 5.96 µM. recombinant F. hepatica cathepsin L1, Z-Leu-Arg-MCA fluorescence. 0.49% of 300,000 active. AID 1906;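 active means inhibition above the mean of all tested compounds plus 3 SD, set per screening campaign, cut at about 17% in these data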
UBC13 polyUb: human UBC13 polyubiquitination inhibition. inhibition, % at 20 µM. 0.47% of 330,000 active. UBC13 polyubiquitin chain formation, TR-FRET. AID 485273. P61088; in the data active means inhibition above about 45%, passing the limit was not always enough
Target sequence (P61088 whole entry, looked up): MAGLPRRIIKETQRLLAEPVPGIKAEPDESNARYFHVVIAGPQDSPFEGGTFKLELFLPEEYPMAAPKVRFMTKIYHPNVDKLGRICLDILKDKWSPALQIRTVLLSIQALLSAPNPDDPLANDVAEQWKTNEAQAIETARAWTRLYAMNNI
UCH37 inh: human UCH37 deubiquitinating enzyme inhibition. purified proteasome/UCH37, Ub-AMC cleavage fluorescence. Q9Y5K5. inhibition, % (concentration not given with the values). 0.33% of 330,000 active;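 active means mean inhibition over replicate wells above about 20%, limit read from the data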
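Material: human UCH37 enzyme supplied as purified proteasome complex / Amount: 0.15 nM proteasome as dispensed / Buffer or medium: pH 7.4 Tris-HCl (50 mM) with ovalbumin, ATP-MgCl2, DTT / Times: preincubation 30 min, reaction 25 min, room temperature / Technique: AMC fluorescence from Ub-AMC cleavage, excitation 355 nm, emission 460 nm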
PREPL inh: inhibitors of human prolyl oligopeptidase-like enzyme PREPL | Q4J6C6 | recombinant PREPL, fluorescence polarization activity-based probe | inhibition, % at 5.96 µM | 0.68% of 320,000 active | AID 2751
PP5 conf: PP5 (human) inhibition, confirmation; shares compounds with PP5 inh; Purified PP5, fluorogenic phosphatase substrate, fluorescence; inhibition, % at 6.7 µM; 22% of 460 active; AID 2331; in the data active means inhibition above about 9.5%
PP1 inh counter: counter-screen for PP5 inhibitors: human PP1 phosphatase inhibition. shares compounds with PP5 inh. PP1 enzyme, fluorescent phosphatase substrate. 4% of 460 active. inhibition, % at 6.7 µM; in the data active means inhibition above about 16%
PREPL inh cf: human PREPL inhibition, confirmation; shares compounds with PREPL inh; recombinant PREPL, fluorescence polarization activity probe; inhibition, % at 5.96 µM; 67% of 2,000 active
Casp3 UBC13 ctr: inhibits human caspase-3 in UBC13 counter-screen; shares compounds with UBC13 polyUb; Recombinant caspase-3, Caspase-Glo 3/7 luminescence, 60 min; inhibition, % at 20 µM; 4% of 1,400 active; AID 488856;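 active means mean inhibition across replicates above about 26%, limit read from the data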
UBC13 conf: confirmation of human UBC13 polyubiquitin inhibitors. shares compounds with UBC13 polyUb. UBC13 polyubiquitination, TR-FRET, biochemical. inhibition, % at 10 µM. 68% of 1,400 active. AID 488859; in the data active means inhibition above about 45%
UCH37 reconfirm: UCH37 Ub-AMC cleavage inhibition, confirmed. Proteasome-bound UCH37, Ub-AMC cleavage fluorescence. shares compounds with UCH37 inh. inhibition, % at 20 µM. 27% of 480 active;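 active means average inhibition over replicates above about 50%, so the earlier screening hit is confirmed, limit read from the data; inactive means the rest, counted as false positives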;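 further: based on cleavage rate fitted by regression over a 30 min kinetic read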
Numbers stand for hits; – = inactive; · = no result given; ! = repeats disagree. An excerpt weighted towards active compounds, which were near 2.3% of everything screened. Unless noted, no stated cut-off is given here; in the data, active means inhibition above about 43%; inactive means the rest.

SMILES	PP1 counter	PP5 inh	CTSL1 counter	UBC13 polyUb	UCH37 inh	PREPL inh	PP5 conf	PP1 inh counter	others
COC(=O)c1sc(NC(=O)c2c(C)noc2C)nc1C	–	–	–	–	–	–	·	·
CN(C)c1ccc(C=NNC(=O)C(=O)/C=C2\NC3(CCCC3)Cc3ccccc32)cc1	·	·	·	·	–	·	·	·
CCc1cccc(C)c1NC(=O)C1C2CCC(O2)C1C(=O)O (stereo not given)	–	12	–	–	–	–	–	–
COC(=O)CCC(=O)OC1(C)C(=O)C2=CN(CC(C)C)C(c3ccc(OC)cc3)=CC2=C(Br)C1=O (stereo not given)	–	15	–	–	·	74	31	–	PREPL inh cf=48
Cc1nn(-c2ccccc2)c(Cl)c1C=NNC(=O)c1cncc(Br)c1	·	·	·	·	–	·	·	·
CC1=NN(c2ccccc2)C(=O)/C1=C\C=C1/N(C)c2ccccc2C1(C)C	–	10	–	–	–	–	–	–
NC(=NOCc1cccc([N+](=O)[O-])c1)c1nonc1N	·	·	·	·	–	·	·	·
Cc1ccc(NC(=S)Nc2nc(CC(=O)Nc3ccccc3)cs2)cc1	–	10	–	–	–	–	–	–
COCCOC(=O)c1c(C)oc2ccc(OC(=O)c3cccs3)cc12	–	10	–	–	–	–	–	–
COc1ccc(NC(=O)C2CC(=O)N(C)C(=Nc3ccc4c(c3)OCO4)S2)cc1 (stereo not given)	–	12	–	–	–	–	–	–
Cc1ccc(C(=O)C2=C(O)C(=O)N(CCCN3CCOCC3)C23C(=O)N(C)c2ccccc23)o1 (stereo not given)	–	–	–	–	–	–	·	·
COc1ccc(OC)c(C2C(C(=O)c3ccc(C)o3)=C(O)C(=O)N2c2cc(C)on2)c1 (stereo not given)	–	–	–	–	–	–	·	·
CCOC(=O)c1c(N=Cc2ccccc2O)sc2c1CCC2	·	·	·	·	–	·	·	·
CC(=NNS(=O)(=O)c1ccc(C)cc1)c1ccc(NC(=O)C(F)(F)F)cc1	·	·	·	·	–	·	·	·
O=C(C[n+]1ccccc1)NN=Cc1ccccc1Cl	·	·	·	·	–	·	·	·
N#CC(=NNc1ccc(OC(F)(F)F)cc1)C(N)=S	·	·	·	·	–	·	·	·
Cc1ccc(C(=O)NC(C)c2ccccc2)o1 (stereo not given)	–	11	–	–	–	–	–	–
CC(C)(C)N1C(=O)[C@H]2[C@@H](c3ccc(Br)cc3)N3C(=O)N(c4cccc(Br)c4)C(=O)[C@@]3(Cc3ccccc3)[C@H]2C1=O	–	–	–	–	–	–	·	·
CCCCCCOC(=O)Cc1c(C)nc(-c2ccccc2)[nH]c1=O	–	–	–	–	–	–	·	·
Cc1ccc(C(=O)NNc2cc(N3CCCC3)nc(N3CCCC3)n2)cc1	–	17	–	–	49	–	40	–	UCH37 reconfirm=50
CC(C)COC(=O)N1CC(O)CC1C(=O)O (stereo not given)	–	11	–	–	–	–	–	–
Nc1cc2nsnc2cc1Br	–	11	114	–	·	46	49	–	PREPL inh cf=–
CC(Nc1ccc(Br)cc1)C(=O)NN=Cc1ccccc1OCc1ccccc1 (stereo not given)	·	·	·	·	–	·	·	·
COC(=O)CCC(=O)OC1(C)C(=O)C2=CN(C3CC3)C(c3ccc(OC)cc3)=CC2=C(Br)C1=O (stereo not given)	–	11	–	–	–	75	37	–	PREPL inh cf=69
CC(=O)Oc1ccc(C=NNC(=O)c2cc3c(ccc4ccccc43)o2)cc1	·	·	·	·	–	·	·	·
SMILES	PP1 counter	PP5 inh	CTSL1 counter	UBC13 polyUb	UCH37 inh	PREPL inh	PP5 conf	PP1 inh counter	others
O=C(NN=C1CCCc2ccccc21)C(c1ccccc1)c1ccccc1	·	·	·	·	–	·	·	·
CC1CN(S(=O)(=O)c2cc(C(=O)NCCC3=CCCCC3)ccc2Cl)CC(C)O1 (stereo not given)	–	–	–	–	–	–	·	·
COC(=O)C1=C(C)NC(C)=C(C(=O)OC)C1c1cn(-c2ccccc2)nc1-c1ccco1	–	14	–	–	–	–	–	–
CCN(CC)S(=O)(=O)c1ccc(S(=O)(=O)N2CCN(CCC#N)CC2)cc1	–	–	–	–	–	–	·	·
COc1cccc(NC(=O)CN(C)C(=O)c2cccnc2Nc2cccc(C(F)(F)F)c2)c1	–	14	·	47	–	–	9.7	–	Casp3 UBC13 ctr=–;UBC13 conf=–
CC(=NNC(=O)COc1c(C)cccc1C)c1cccs1	·	·	·	·	–	·	·	·
Cc1ccc(-c2c(C)sc(NC(=O)C3C4CCC(O4)C3C(=O)O)c2C(=O)OC(C)C)cc1 (stereo not given)	–	13	–	–	–	–	–	–
CCOc1ccc(-c2[nH]ncc2Oc2cccc(OC)c2)c(O)c1	–	12	–	63	–	–	–	–	Casp3 UBC13 ctr=–;UBC13 conf=60
COc1cccc(CNC(=O)C2CCN(S(=O)(=O)c3ccccc3)CC2)c1	–	12	–	–	–	–	–	–
COc1cc(C=NNC(=O)c2ccc(N3CCCC3=O)cc2)ccc1O	·	·	·	·	–	·	·	·
Nc1ccc(N=Nc2ccccc2O)c(N)c1	–	12	–	–	–	–	–	–
Cc1ccc(C2=NN=C(NC(=O)CSc3nc(C)cc(C)n3)SC2)cc1	–	–	–	–	–	–	·	·
CCc1ccc(CN(C)C(=O)CCc2nc3ccccc3n(-c3ccc(OC)cc3)c2=O)cc1	–	10	–	–	–	–	–	–
COc1ccccc1/C=C(/CC(=O)NCc1ccccc1)c1nc2ccccc2s1	–	–	–	–	–	–	·	·
Cc1cccc(-c2nnc(NC(=O)c3ccc(Cl)cc3)o2)c1	–	9.6	–	–	–	–	–	24
O=C(NN=Cc1ccccc1Br)C1CC1	·	·	·	·	–	·	·	·
O=C1CCCC2=C1C1(O)C(=O)c3ccccc3C1(O)O2 (stereo not given)	–	17	–	–	65	–	45	–	UCH37 reconfirm=79
Cc1ccc(/C(O)=C2\C(=O)C(=O)N(C)C2c2ccc(Br)cc2)cc1 (stereo not given)	–	10	–	–	–	–	–	–
Cc1cc(NC(=O)COc2cccc(Oc3ccccc3)c2)no1	–	–	–	–	–	–	·	·
